{
  "source": "ChEMBL document CHEMBL4477177",
  "about": "“Antituberculosis Activity of a Naturally Occurring Flavonoid, Isorhamnetin” (J Nat Prod, 2016)",
  "key": {"[1]": {"tested_on": "Mycobacterium tuberculosis", "test": "Antitubercular activity against Mycobacterium tuberculosis H37Rv P887 incubated for 1 to 9 days by inverted microscopic analysis", "type": "functional", "how_it_was_run": "(§1)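 Bacteria immobilised in 0.5% agarose within microfluidic channels of a 96-well chip. Compound (0–632 μM; rifampicin 0–19.4 μM) supplied in Middlebrook 7H9 with 10% OADC and allowed to diffuse in. Incubated at 37 °C; channel boundary imaged by inverted microscopy (40×) at 1, 3, 5, 7 and 9 days. MIC90 taken as lowest concentration giving 90% growth inhibition. Triplicate.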"}, "[2]": {"tested_on": "Mycobacterium tuberculosis", "test": "Antitubercular activity against MDR Mycobacterium tuberculosis M22 incubated for 1 to 9 days by inverted microscopic analysis", "type": "functional", "how_it_was_run": "as §1"}, "[3]": {"tested_on": "Mycobacterium tuberculosis", "test": "Antitubercular activity against MDR Mycobacterium tuberculosis X23 incubated for 1 to 9 days by inverted microscopic analysis", "type": "functional"}, "[4]": {"tested_on": "Mycobacterium tuberculosis", "test": "Antitubercular activity against XDR Mycobacterium tuberculosis X24 incubated for 1 to 9 days by inverted microscopic analysis", "type": "functional", "how_it_was_run": "as §1"}, "[5]": {"tested_on": "Mycobacterium tuberculosis", "test": "Antitubercular activity against XDR Mycobacterium tuberculosis X59 incubated for 1 to 9 days by inverted microscopic analysis", "type": "functional", "how_it_was_run": "as §1"}, "[6]": {"test": "Lipophilicity, logP of the compound", "type": "physicochemical", "conditions": "octanol/water"}, "[7]": {"biological_target": "Mitogen-activated protein kinase 3 (Homo sapiens) (UniProt P27361)", "sequence (P27361 whole entry)": "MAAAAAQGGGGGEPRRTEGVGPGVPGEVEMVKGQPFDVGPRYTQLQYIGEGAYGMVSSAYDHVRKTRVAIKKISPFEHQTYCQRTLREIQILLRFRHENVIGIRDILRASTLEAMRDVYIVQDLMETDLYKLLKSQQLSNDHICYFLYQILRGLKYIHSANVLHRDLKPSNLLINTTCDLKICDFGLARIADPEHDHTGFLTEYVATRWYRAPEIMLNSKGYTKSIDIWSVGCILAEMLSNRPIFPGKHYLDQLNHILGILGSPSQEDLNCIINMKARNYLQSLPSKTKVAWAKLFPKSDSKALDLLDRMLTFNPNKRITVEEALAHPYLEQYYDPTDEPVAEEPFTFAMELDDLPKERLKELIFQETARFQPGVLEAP", "test": "Binding affinity to human ERK1 expressed in Escherichia coli BL21 by fluorescence quenching based spectrofluorometric analysis", "how_it_was_run": "(§2)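 C-terminally His6-tagged ERK1 or p38 MAPK expressed in E. coli and purified. Protein at 10 μM in 50 mM sodium phosphate, 100 mM NaCl, pH 8.0, titrated with ligand to 1:10 protein:ligand. Excitation 290 nm, emission 290–500 nm. Binding constant K derived from fluorescence quenching.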"}, "[8]": {"biological_target": "MAP kinase p38 (Homo sapiens) (UniProt O15264+Q15759+Q16539+P53778)", "test": "Binding affinity to human C-terminally His-tagged p38 expressed in Escherichia coli BL21 by fluorescence quenching based spectrofluorometric analysis", "how_it_was_run": "as §2"}},
  "data": [
    {"smiles": "COc1ccc(-c2oc3cc(O)cc(O)c3c(=O)c2O)cc1O", "note": "[TAMARIXETIN]", "values": [
      {"measurement": "MIC90", "setting": "[1]", "value": 632, "unit": "µM"},
      {"measurement": "MIC90", "setting": "[2]", "value": 632, "unit": "µM"},
      {"measurement": "MIC90", "setting": "[3]", "value": 632, "unit": "µM"},
      {"measurement": "MIC90", "setting": "[4]", "value": "> 632", "unit": "µM"},
      {"measurement": "MIC90", "setting": "[5]", "value": "> 632", "unit": "µM"},
      {"measurement": "logP", "setting": "[6]", "value": 1.86},
      {"measurement": "K", "setting": "[7]", "value": 6.31, "unit": "×10⁴ /M"},
      {"measurement": "K", "setting": "[8]", "value": 4.64, "unit": "×10⁴ /M"}
    ]}
  ]
}
